Source: ChEMBL document CHEMBL1142436, “Design and synthesis of 4-substituted indolo[3,2-e][1,2,3]triazolo[1,5-a]pyrimidine derivatives with antitumor activity” (2008)
Each block holds one compound with its values, some of them ahead of it.

Columns and labels:
Type in all cases: functional
[1] = tested on: MCF7; assay: Antitumor activity against human MCF7 cells at 0.1 mM after 48 hrs
In short: (§1)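 Prescreen run under the NCI Developmental Therapeutic Program. Agents were tested at a single concentration of 10^-4 M against a three-line panel (MCF7, NCI-H460, SF-268).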

[2] = tested on: NCI-H460; assay: Antitumor activity against human NCI-H460 cells at 0.1 mM after 48 hrs; in short: as §1
[3] = tested on: SF-268; assay: Antitumor activity against human SF268 cells at 0.1 mM after 48 hrs; in short: as §1
[4] = tested on: CCRF-CEM; assay: Growth inhibition of human CCRF-CEM cells after 48 hrs
In short: (§2)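 NCI ~60-line screen. Cells were grown in RPMI 1640 with 5% FBS and 2 mM L-glutamine and plated at 5000–40000 cells/well. After a 24 h preincubation, five drug concentrations from DMSO stocks were added for 48 h at 37 °C. Cells were TCA-fixed, stained with SRB and read at 515 nm. GI50 was taken from time-zero and control absorbances and reported as pGI50.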

[5] = tested on: HL-60; assay: Growth inhibition of human HL60 cells after 48 hrs; conditions: HL-60, 48 h; in short: as §2
[6] = tested on: K562; assay: Growth inhibition of human K562 cells after 48 hrs; conditions: K562, 48 h; in short: as §2
[7] = tested on: MOLT-4; assay: Growth inhibition of human MOLT4 cells after 48 hrs; conditions: MOLT-4, 48 h; in short: as §2
[8] = Growth inhibition of human HS578T cells after 48 hrs; conditions: Hs-578T; in short: as §2
[9] = tested on: MDA-MB-435; assay: Growth inhibition of human MDA-MB435 cells after 48 hrs; conditions: MDA-MB-435, 48 h; in short: as §2
[10] = tested on: BT-549; assay: Growth inhibition of human BT549 cells after 48 hrs; conditions: BT-549, 48 h; in short: as §2
[11] = tested on: T47D; assay: Growth inhibition of human T47D cells after 48 hrs
In short: (§3)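 NCI 60-line screen: cells in RPMI 1640 with 5% FBS and 2 mM L-glutamine, plated at 5000–40000 cells/well, grown 24 h (37 °C, 5% CO₂), then exposed to five 10-fold or ½-log dilutions (DMSO stock) for 48 h. Fixed with TCA (final 10% for adherent cells, 16% for suspension cells), then SRB stained with absorbance at 515 nm. GI50 from percentage growth relative to time-zero and control wells.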

[12] = tested on: RPMI-8226; assay: Growth inhibition of human RPMI8226 cells after 48 hrs; conditions: RPMI-8226, 48 h; in short: as §2
[13] = tested on: SR; assay: Growth inhibition of human SR cells after 48 hrs; in short: as §3
[14] = tested on: A549; assay: Growth inhibition of human A549 cells after 48 hrs; conditions: A549, 48 h; in short: as §2
[15] = tested on: EKVX; assay: Growth inhibition of human EKVX cells after 48 hrs; in short: as §2
[16] = tested on: HOP-62; assay: Growth inhibition of human HOP62 cells after 48 hrs; conditions: HOP-62, 48 h; in short: as §2
[17] = tested on: HOP-92; assay: Growth inhibition of human HOP92 cells after 48 hrs; conditions: HOP-92, 48 h; in short: as §2
[18] = tested on: NCI-H226; assay: Growth inhibition of human NCI-H226 cells after 48 hrs; conditions: NCI-H226, 48 h; in short: as §2
[19] = tested on: NCI-H23; assay: Growth inhibition of human NCI-H23 cells after 48 hrs; conditions: Homo sapiens, NCI-H23, 48 h; in short: as §2
[20] = tested on: NCI-H322M; assay: Growth inhibition of human NCI-H322M cells after 48 hrs; in short: as §2
[21] = tested on: NCI-H460; assay: Growth inhibition of human NCI-H460 cells after 48 hrs; conditions: NCI-H460, 48 h; in short: as §2
[22] = tested on: NCI-H522; assay: Growth inhibition of human NCI-H522 cells after 48 hrs; conditions: NCI-H522, 48 h; in short: as §2
[23] = tested on: COLO 205; assay: Growth inhibition of human COLO205 cells after 48 hrs; conditions: COLO 205, 48 h; in short: as §2
[24] = tested on: HCC 2998; assay: Growth inhibition of human HCC2998 cells after 48 hrs; conditions: HCC 2998, 48 h; in short: as §2
[25] = tested on: HCT-116; assay: Growth inhibition of human HCT116 cells after 48 hrs; conditions: HCT-116, 48 h; in short: as §2
[26] = tested on: HCT-15; assay: Growth inhibition of human HCT15 cells after 48 hrs; conditions: HCT-15, 48 h; in short: as §2
[27] = tested on: HT-29; assay: Growth inhibition of human HT29 cells after 48 hrs; conditions: HT-29, 48 h; in short: as §2
[28] = tested on: KM12; assay: Growth inhibition of human KM12 cells after 48 hrs; conditions: KM12, 48 h; in short: as §2
[29] = tested on: SW-620; assay: Growth inhibition of human SW620 cells after 48 hrs; conditions: SW-620, 48 h; in short: as §3
[30] = tested on: SF-268; assay: Growth inhibition of human SF268 cells after 48 hrs; conditions: SF-268, 48 h; in short: as §2
[31] = tested on: SF-295; assay: Growth inhibition of human SF295 cells after 48 hrs; conditions: SF-295, 48 h; in short: as §2
[32] = tested on: SF-539; assay: Growth inhibition of human SF539 cells after 48 hrs; conditions: SF-539, 48 h; in short: as §2
[33] = tested on: SNB-19; assay: Growth inhibition of human SNB19 cells after 48 hrs; conditions: SNB-19, 48 h; in short: as §3
[34] = tested on: SNB-75; assay: Growth inhibition of human SNB75 cells after 48 hrs; conditions: SNB-75, 48 h; in short: as §3
[35] = tested on: U-251; assay: Growth inhibition of human U251 cells after 48 hrs; conditions: U-251, 48 h; in short: as §3
[36] = tested on: LOX IMVI; assay: Growth inhibition of human LOXIMVI cells after 48 hrs; in short: as §2
[37] = tested on: Malme-3M; assay: Growth inhibition of human MALME3M cells after 48 hrs; in short: as §2
[38] = tested on: M14; assay: Growth inhibition of human M14 cells after 48 hrs; conditions: M14, 48 h; in short: as §2
[39] = tested on: SK-MEL-2; assay: Growth inhibition of human SK-MEL2 cells after 48 hrs; conditions: SK-MEL-2, 48 h; in short: as §2
[40] = tested on: SK-MEL-28; assay: Growth inhibition of human SK-MEL28 cells after 48 hrs; conditions: SK-MEL-28, 48 h; in short: as §2
[41] = tested on: SK-MEL-5; assay: Growth inhibition of human SK-MEL5 cells after 48 hrs; conditions: SK-MEL-5, 48 h; in short: as §2
[42] = tested on: UACC-257; assay: Growth inhibition of human UACC257 cells after 48 hrs; conditions: UACC-257, 48 h; in short: as §3
[43] = tested on: UACC-62; assay: Growth inhibition of human UACC62 cells after 48 hrs; conditions: UACC-62, 48 h; in short: as §3
[44] = tested on: IGROV-1; assay: Growth inhibition of human IGROV1 cells after 48 hrs; conditions: IGROV-1, 48 h; in short: as §2
[45] = tested on: OVCAR-3; assay: Growth inhibition of human OVCAR-3 cells after 48 hrs; conditions: OVCAR-3, 48 h; in short: as §2
[46] = tested on: OVCAR-4; assay: Growth inhibition of human OVCAR4 cells after 48 hrs; conditions: OVCAR-4, 48 h; in short: as §2
[47] = tested on: OVCAR-5; assay: Growth inhibition of human OVCAR5 cells after 48 hrs; conditions: OVCAR-5, 48 h; in short: as §2
[48] = tested on: OVCAR-8; assay: Growth inhibition of human OVCAR8 cells after 48 hrs; conditions: OVCAR-8, 48 h; in short: as §2
[49] = tested on: SK-OV-3; assay: Growth inhibition of human SKOV3 cells after 48 hrs; conditions: SK-OV-3, 48 h; in short: as §3
[50] = tested on: 786-0; assay: Growth inhibition of human 786-0 cells after 48 hrs; conditions: 786-0, 48 h; in short: as §2
[51] = tested on: A498; assay: Growth inhibition of human A498 cells after 48 hrs; conditions: A498, 48 h; in short: as §2
[52] = tested on: ACHN; assay: Growth inhibition of human ACHN cells after 48 hrs; in short: as §2
[53] = tested on: CAKI-1; assay: Growth inhibition of human CAKI1 cells after 48 hrs; conditions: CAKI-1, 48 h; in short: as §2
[54] = tested on: RXF 393; assay: Growth inhibition of human RXF393 cells after 48 hrs; conditions: RXF 393, 48 h; in short: as §2
[55] = tested on: SN12C; assay: Growth inhibition of human SN12C cells after 48 hrs; in short: as §3
[56] = tested on: TK-10; assay: Growth inhibition of human TK10 cells after 48 hrs; conditions: TK-10, 48 h; in short: as §3
[57] = tested on: UO-31; assay: Growth inhibition of human UO31 cells after 48 hrs; conditions: UO-31, 48 h; in short: as §3
[58] = tested on: PC-3; assay: Growth inhibition of human PC3 cells after 48 hrs; conditions: PC-3, 48 h; in short: as §2
[59] = tested on: DU-145; assay: Growth inhibition of human DU145 cells after 48 hrs; conditions: DU-145, 48 h; in short: as §2
[60] = tested on: MCF7; assay: Growth inhibition of human MCF7 cells after 48 hrs; conditions: MCF7, 48 h; in short: as §2
[61] = tested on: NCI/ADR-RES; assay: Growth inhibition of human NCI/ADR-RES cells after 48 hrs; in short: as §2
[62] = tested on: MDA-MB-231; assay: Growth inhibition of human MDA-MB-231 cells after 48 hrs; conditions: MDA-MB-231, 48 h; in short: as §2

SMILES: CCOC(=O)CCCn1c(=O)c2c3ccccc3n(C)c2n2nnc(-c3ccccc3)c12
Activity [1]: 114%
Activity [2]: 95%
Activity [3]: 110%

GI50 [4]: > 100 µM
GI50 [5]: > 100 µM
GI50 [6]: > 100 µM
GI50 [7]: > 100 µM
GI50 [9]: > 100 µM
GI50 [10]: > 100 µM
GI50 [11]: > 100 µM
GI50 [12]: > 100 µM
GI50 [14]: > 100 µM
GI50 [18]: > 100 µM
GI50 [19]: > 100 µM
GI50 [20]: > 100 µM
GI50 [21]: > 100 µM
GI50 [22]: > 100 µM
GI50 [23]: > 100 µM
GI50 [24]: > 100 µM
GI50 [25]: > 100 µM
GI50 [26]: > 100 µM
GI50 [27]: > 100 µM
GI50 [29]: > 100 µM
GI50 [35]: > 100 µM
GI50 [39]: > 100 µM
GI50 [40]: > 100 µM
GI50 [41]: > 100 µM
GI50 [45]: > 100 µM
GI50 [46]: > 100 µM
GI50 [47]: > 100 µM
GI50 [48]: > 100 µM
GI50 [49]: > 100 µM
GI50 [50]: > 100 µM
GI50 [52]: > 100 µM
GI50 [58]: 30.2 µM
GI50 [59]: > 100 µM
GI50 [60]: > 100 µM
GI50 [62]: > 100 µM
SMILES: COC(=O)C(Cc1c[nH]cn1)NC(=O)CNC(=O)CCCn1c(=O)c2c3ccccc3n(C)c2n2nnc(-c3ccccc3)c12 (configuration not stated)
GI50 [8]: > 100 µM
GI50 [13]: > 100 µM
GI50 [15]: > 100 µM
GI50 [16]: > 100 µM
GI50 [17]: > 100 µM
GI50 [28]: > 100 µM
GI50 [30]: > 100 µM
GI50 [31]: > 100 µM
GI50 [32]: > 100 µM
GI50 [33]: > 100 µM
GI50 [34]: > 100 µM
GI50 [36]: > 100 µM
GI50 [37]: > 100 µM
GI50 [38]: > 100 µM
GI50 [42]: > 100 µM
GI50 [43]: > 100 µM
GI50 [44]: 72.4 µM
GI50 [51]: > 100 µM
GI50 [53]: > 100 µM
GI50 [54]: > 100 µM
GI50 [55]: > 100 µM
GI50 [56]: > 100 µM
GI50 [57]: > 100 µM
GI50 [61]: > 100 µM
